The text below walks through data of ChEMBL document CHEMBL4257584, “Sterol 14α-Demethylase Structure-Based Optimization of Drug Candidates for Human Infections with the Protozoan Trypanosomatidae” (J Med Chem, 2018).

Series [1] can be described thus: Maximum plasma concentration in BALB/c mouse at 25 mg/kg, po via gavage by […]. The series is classed as ADME, organism-based. Further details: dose 25 mg/kg, route oral. The method in brief:
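Single oral gavage dose of 25 mg/kg in BALB/c mice; blood sampled at 1, 2, 4, 6, 10, 16, 24 h. Plasma is diluted in PBS with ketoconazole internal standard, extracted with 80% acetonitrile, dried and redissolved. Analysed by reversed-phase HPLC with UV at 291/250 nm, 0.1 μM detection limit. Lifetime is time until undetectable.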

A short description of series [2]: Intrinsic clearance in CD1 mouse liver microsomes at 1 uM preincubated for 5 mins followed by NADPH addition and measured after 45 mins by LC/MS/MS analysis. The format is ADME, microsome. The settings on record: read-out: CLH. A general note: Liver microsomes are vesicles of endoplasmic reticulum, rich in cytochrome P450 enzymes.
Series [3] has as its system Mus musculus. Put plainly: Toxicity in Swiss Webster mouse assessed as effect on biochemical plasma parameters at 200 mg/kg, po administered as single dose measured after 48 hrs. The format is organism-based. The settings on record: in vivo. Put shortly: (§1)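 Swiss Webster mice (21–23 g, n=3) get a single oral 200 mg/kg dose, given as in the PK study. They are inspected for toxic and sub-toxic signs per OECD guidelines (behaviour, motility, neurological state, skin, fur), and body weight is tracked 0–48 h. At 48 h, mice are euthanized and organ weights are normalized to body weight. Blood is taken for haematology and plasma biochemistry.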

Series [4] is described as follows: Hepatic clearance in Sprague-Dawley rat liver microsomes at 1 uM preincubated for 5 mins followed by NADPH addition and measured after 45 mins by LC/MS/MS analysis. The series is classed as ADME, microsome. Put shortly:
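Pooled liver microsomes at 0.5 mg/mL: human (mixed gender), male Sprague-Dawley rat, or male CD-1 mouse, with test compound at 1 μM, triplicate. In vitro t1/2 is scaled to CLint (45 mg microsomes/g liver; 45 g liver/kg scaling factor). CLhep uses well-stirred model with hepatic blood flow 21 (human), 70 (rat), 90 (mouse) mL/min/kg.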

Series [5] has as its system Mus musculus. Put plainly: Toxicity in Swiss Webster mouse assessed as effect on spleen weight at 200 mg/kg, po administered as single dose measured after 48 hrs. The series is classed as organism-based. Particulars: in vivo. Put shortly:
as §1

A short description of series [6]: Hepatic clearance in CD1 mouse liver microsomes at 1 uM preincubated for 5 mins followed by NADPH addition and measured after 45 mins by LC/MS/MS analysis. The series is classed as ADME, microsome.
Series [7] deals with Sterol 14-alpha demethylase (Trypanosoma cruzi (strain CL Brener), UniProt Q7Z1V1). Put plainly: Binding affinity to Trypanosoma cruzi Y CYP51A expressed in Escherichia coli. Put shortly: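 Recombinant CYP51A from Y strain T. cruzi, expressed in E. coli and purified, titrated spectrally at 0.5 μM P450 in 5 cm path cuvettes with ligand over 0.1–1 μM. Type of absorbance change in difference spectra Δ(A430-A411) plotted against ligand concentration. Apparent Kd obtained by fitting to the Morrison quadratic tight-binding equation by nonlinear regression.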

Series [8] relates to Mus musculus. The series can be described thus: Toxicity in Swiss Webster mouse assessed as effect on skin at 200 mg/kg, po administered as single dose measured after 48 hrs. The settings on record: in vivo. The series is classed as organism-based. Put shortly:
as §1

Sterol 14-alpha demethylase, sequence (Q7Z1V1 whole entry): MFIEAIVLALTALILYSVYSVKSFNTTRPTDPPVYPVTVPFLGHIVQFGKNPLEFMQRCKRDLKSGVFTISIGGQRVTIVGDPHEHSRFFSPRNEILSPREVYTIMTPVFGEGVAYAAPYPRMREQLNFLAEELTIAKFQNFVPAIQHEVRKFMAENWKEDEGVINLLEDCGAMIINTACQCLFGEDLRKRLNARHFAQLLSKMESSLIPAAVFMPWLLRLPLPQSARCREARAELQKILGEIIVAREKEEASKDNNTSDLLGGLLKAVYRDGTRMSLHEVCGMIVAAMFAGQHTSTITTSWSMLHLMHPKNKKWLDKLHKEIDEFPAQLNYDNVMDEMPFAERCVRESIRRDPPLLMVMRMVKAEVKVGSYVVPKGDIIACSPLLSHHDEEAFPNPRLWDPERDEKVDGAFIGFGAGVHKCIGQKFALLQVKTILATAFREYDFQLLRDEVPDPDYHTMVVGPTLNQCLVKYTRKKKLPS

The Cmax is the maximum level reached in the sampled fluid or tissue. Broadly, the Kd is the concentration at which binding is half-saturated. The low end stands for a tighter complex, the high end for a looser complex. Take `O=C(N[C@@H](Cn1ccnc1)c1c(F)cc(-c2ccc(F)cc2)cc1F)c1ccc(-c2nnc(-c3ccccc3)o2)cc1`: in series [1], the Cmax worked out at 25 µM. Further, in series [2], the CLint scaled at 1 µM was 237 mL/min/kg. The Activity result in the series on Mus musculus [3], with Mus musculus [5] and in the series on Mus musculus [8] was “Non-Toxic” throughout. Moreover, the values for the CLhep predicted at 1 µM in series [4] and in series [6] were 31.1 mL/min/kg and 65.2 mL/min/kg, respectively. Moreover, binding in series [7] was characterised by a dissociation constant (Kd) of 8.4 nM.
